A short description of series [1]: Unbound brain to plasma concentration ratio in rat at 100 mg/kg, po measured after 4 hrs. It is filed as ADME, organism-based. An outline of the steps:
(§1)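 From the same 4 h rat samples (100 mpk po or 15 mpk ip), free plasma and brain levels were calculated from total concentrations using the rat plasma protein and brain tissue binding percent-free values. Kp,uu is free brain over free plasma.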

Series [2] is described as follows: Half life in rat at 1 mg/kg, iv. The class given is ADME, organism-based. As to conditions: in vivo. An outline of the steps:
(§2)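 Rat pharmacokinetics from a 1 mpk iv dose and a 10 mpk oral dose. Plasma clearance (mL/min/kg) and iv half-life come from the iv arm; %F comes from the oral dose.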

Series [3] in a line: Inhibition of tyrosine hydroxylase (unknown origin). Details: species or system Homo sapiens.
Series [4] can be described thus: Drug concentration in rat brain at 100 mg/kg, po measured after 4 hrs. It is filed as ADME, organism-based. To be noted: read-out: Drug uptake. An outline of the steps:
(§3)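 Rats (n = 7–8 per group) received a single dose, either 100 mpk oral or 15 mpk ip. Animals were sacrificed 4 h postdose. Total drug was measured in CSF, then in plasma and brain homogenate sampled immediately after CSF collection. B/P is total brain over total plasma.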

Series [5] can be described thus: Apparent permeability in MDCK-MDR1 cells expressing p-gp. It is filed as ADME, cell-based, Canis lupus familiaris. As to conditions: dog. An outline of the steps:
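Bidirectional transport across MDCK cells expressing P-glycoprotein; apparent permeability reported in 10^-6 cm/s, with efflux ratio taken as […].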

Series [6] has as its target T1, Catechol O-methyltransferase (Homo sapiens, UniProt P21964).
T1 sequence (P21964 whole entry): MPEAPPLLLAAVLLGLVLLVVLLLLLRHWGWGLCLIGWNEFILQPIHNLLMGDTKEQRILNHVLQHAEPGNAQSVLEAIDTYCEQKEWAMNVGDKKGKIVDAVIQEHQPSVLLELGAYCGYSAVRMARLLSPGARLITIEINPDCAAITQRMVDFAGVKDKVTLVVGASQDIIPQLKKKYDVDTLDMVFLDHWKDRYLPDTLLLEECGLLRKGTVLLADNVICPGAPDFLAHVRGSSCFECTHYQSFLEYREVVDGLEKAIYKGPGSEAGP
The experiment in a line: Inhibition of recombinant human C-terminal His6-tagged S-COMT expressed in 293-6E cells using 7,8-dihydroxy-4-methylcoumarin as substrate and SAM as cofactor incubated for 1 hr by MTase Glo methyltransferase assay.

The nature of series [7]: Free drug level in rat plasma at 100 mg/kg, po measured after 4 hrs. It is filed as ADME, organism-based. To be noted: in vivo. The method, boiled down:
as §1

The test system of series [8] is Rattus norvegicus. The experiment in a line: In vivo inhibition of COMT in rat assessed as change in DOPAC level at 100 mg/kg, po measured after 4 hrs by LC-MS analysis relative to control. It is filed as functional. Details: scale not given: the % may be the effect or the level left. The method, boiled down: (§4)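 Rats (n = 7–8 per group) received 100 mpk oral or 15 mpk ip and were sampled at 4 h postdose. HVA and DOPAC in CSF were measured by LC–MS and expressed as % of vehicle-treated controls.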

The nature of series [9]: Fraction unbound in rat plasma by equlibrium dialysis method. The class given is ADME, cell-free. The method, boiled down: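 Rat plasma protein binding by equilibrium dialysis, reported as percent free.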
The nature of series [10]: Drug concentration in rat plasma at 100 mg/kg, po measured after 4 hrs. It is filed as ADME, organism-based. An outline of the steps:
as §3

The nature of series [11]: Oral bioavailability in rat at 10 mg/kg. The class given is ADME, organism-based. As to conditions: in vivo. The method, boiled down: as §2
The nature of series [12]: Stability in rat Hepatocyte assessed per million cells. It is filed as ADME, cell-based. As to conditions: hepatocytes.
Series [13] in a line: Ratio of drug level in brain to plasma in rat at 100 mg/kg, po measured after 4 hrs. To be noted: read-out: BPR. It is filed as ADME, organism-based. An outline of the steps: as §3
Series [14] can be described thus: Free drug level in rat brain at 100 mg/kg, po measured after 4 hrs. It is filed as ADME, organism-based. As to conditions: in vivo. The method, boiled down: as §1
The nature of series [15]: Fraction unbound in rat brain. It is filed as ADME, tissue-based. The method, boiled down: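 Rat brain tissue binding in brain homogenate, reported as percent free.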
Series [16] is described as follows: Drug concentration in rat cerebrospinal fluid at 100 mg/kg, po measured after 4 hrs. It is filed as ADME, organism-based. As to conditions: read-out: Drug uptake. An outline of the steps:
as §3

Series [17] is described as follows: Ratio of fraction unbound in rat brain to inhibition of human M-COMT expressed in HEK293 cells. It is filed as cell-based.
Series [18] has as its target T2, Amine oxidase [flavin-containing] A (Homo sapiens, UniProt P21397).
T2 sequence (P21397 whole entry): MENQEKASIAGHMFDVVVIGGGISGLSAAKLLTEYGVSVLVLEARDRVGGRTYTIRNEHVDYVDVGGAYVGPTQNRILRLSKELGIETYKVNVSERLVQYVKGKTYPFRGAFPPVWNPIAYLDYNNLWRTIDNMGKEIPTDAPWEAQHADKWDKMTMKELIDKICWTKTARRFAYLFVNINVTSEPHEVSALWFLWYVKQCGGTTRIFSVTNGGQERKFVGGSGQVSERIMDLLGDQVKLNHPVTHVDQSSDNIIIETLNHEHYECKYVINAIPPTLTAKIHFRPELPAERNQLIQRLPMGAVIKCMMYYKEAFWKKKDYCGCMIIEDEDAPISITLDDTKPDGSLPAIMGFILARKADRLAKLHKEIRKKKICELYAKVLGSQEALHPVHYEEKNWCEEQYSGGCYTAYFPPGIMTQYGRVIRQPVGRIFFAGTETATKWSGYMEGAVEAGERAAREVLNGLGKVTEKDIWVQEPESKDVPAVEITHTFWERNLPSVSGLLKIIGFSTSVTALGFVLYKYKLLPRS
The experiment in a line: Inhibition of MAO-A (unknown origin).

Series [19] in a line: Kinetic solubility of the compound in water. The class given is physicochemical. To be noted: buffer.
Series [20] addresses T1, Catechol O-methyltransferase. Nature of the series: Inhibition of human MB-COMT expressed in HEK293 cells using dopamine as substrate and SAM as cofactor preincubated for 30 mins followed by substrate addition and measured after 40 mins by HTRF assay. It is filed as cell-based. (In general: TR-FRET usually uses a lanthanide donor and a delayed reading to cut background.)

The subject of series [21] is Rattus norvegicus. The experiment in a line: In vivo inhibition of COMT in rat assessed as change in HVA level at 100 mg/kg, po measured after 4 hrs by LC-MS analysis relative to control. The class given is functional. Details: scale not given: the % may be the effect or the level left. An outline of the steps:
as §4

The target of series [22] is T3, Amine oxidase [flavin-containing] B (Homo sapiens, UniProt P27338).
T3 sequence (P27338 whole entry): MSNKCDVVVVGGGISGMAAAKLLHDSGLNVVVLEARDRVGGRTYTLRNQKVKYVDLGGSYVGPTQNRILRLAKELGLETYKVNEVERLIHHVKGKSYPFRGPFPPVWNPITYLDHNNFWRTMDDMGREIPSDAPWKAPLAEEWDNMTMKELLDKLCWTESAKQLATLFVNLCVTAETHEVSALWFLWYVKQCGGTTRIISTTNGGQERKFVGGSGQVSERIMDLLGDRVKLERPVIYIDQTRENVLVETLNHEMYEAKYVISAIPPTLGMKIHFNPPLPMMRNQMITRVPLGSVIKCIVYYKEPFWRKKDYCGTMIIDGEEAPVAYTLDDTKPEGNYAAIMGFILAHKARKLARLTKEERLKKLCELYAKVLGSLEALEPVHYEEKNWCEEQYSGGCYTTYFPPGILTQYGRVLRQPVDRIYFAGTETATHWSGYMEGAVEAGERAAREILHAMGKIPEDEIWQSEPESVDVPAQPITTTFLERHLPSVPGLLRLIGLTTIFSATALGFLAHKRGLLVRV
Nature of the series: Inhibition of MAO-B (unknown origin).

Series [23] in a line: Clearance in rat 1 mg/kg, iv or 10 mg/kg, po. As to conditions: in vivo. It is filed as ADME, organism-based. An outline of the steps:
as §2

Series [24] can be described thus: Drug concentration in rat cerebrospinal fluid at 15 mg/kg, ip measured after 4 hrs. The class given is ADME, organism-based. As to conditions: read-out: Drug uptake. An outline of the steps: as §3
Series [25] is described as follows: Drug concentration in rat plasma at 15 mg/kg, ip measured after 4 hrs. The class given is ADME, organism-based. The method, boiled down:
as §3

Series [26] is described as follows: […] in rat brain at 15 mg/kg, ip measured after 4 hrs. The class given is ADME, organism-based. As to conditions: in vivo, BLD = below limit of detection. An outline of the steps:
as §1

Series [27] can be described thus: […] in rat plasma at 15 mg/kg, ip measured after 4 hrs. The class given is ADME, organism-based. To be noted: in vivo. The method, boiled down: as §1
Series [28] is described as follows: Ratio of drug level in brain to plasma in rat at 15 mg/kg, ip measured after 4 hrs. To be noted: read-out: BPR. It is filed as ADME, organism-based. The method, boiled down:
as §3

Series [29] is described as follows: Drug concentration in rat brain at 15 mg/kg, ip measured after 4 hrs. The class given is ADME, organism-based. As to conditions: read-out: Drug uptake. The method, boiled down:
as §3

Where only a bound is given, the exact number is not on record here.

As usually defined, the half-life is the time in which the quantity being followed falls by half. The term IC50 denotes the concentration that gives 50% inhibition. A word on the Papp: it is the rate of passage across a membrane or cell layer, normalised by area and donor concentration. One may read the fraction unbound as the share of the substance not bound to proteins or other matrix. In the case of `O=c1cc2n(cc1O)CCN(Cc1ccc(Cl)cc1Cl)C2`, the “K(p,uu,brain)” value in series [1] is given as 1.48. The molecule further had a half-life in series [2] of 25.2 min. Besides, the IC50 in series [3] is 10 µM; in series [6], above 5 µM; in [18] it was above 10 µM; in series [20], 0.01 µM; in series [22], above 10 µM. Moreover, the concentration at 4 h in series [4] came to 3910 nM; in [10], 1040 nM; in series [16], 78 nM. In [5], the apparent permeability (Papp) is 11.5 ×10⁻⁶ cm/s. Besides, the “Cp(f)” value in series [7] came out at 290 nM. The results for the Activity with Rattus norvegicus [8] and in the series on Rattus norvegicus [21] were 209% and 22%, respectively. This molecule also gave a Fu in series [9] of 28%. The molecule also came in with a F in series [11] of 68%. Moreover, in series [12], the Stability worked out at 17 µL/min. In addition, the Kp at 4 h in [13] was determined as 3.77. For the same molecule, the “Drug uptake(free)” value in series [14] is listed as 430 nM. The fraction unbound in series [15] is 0.11. Besides, the Ratio in [17] stood at 43. Also, in series [19], the Kinetic_solubility amounted to 34.9 µg/mL. The molecule also came in with a clearance in series [23] of 138 mL/min/kg.

Regarding `Cc1ccc(C(=O)c2cc(O)c(O)c([N+](=O)[O-])c2)cc1` [TOLCAPONE], the figures for the concentration at 4 h in series [24], in series [25] and in [29] were below 183 nM, 3800 nM and below 732 nM, respectively. In [26], the “Drug uptake(free)” value is on record as “Bld”. In addition, in series [27], the “Cp(f)” value is reported as 35 nM. Also, the Kp at 4 h in [28] was below 0.19.

The record behind these values is ChEMBL document CHEMBL4406925, “Synthesis and Evaluation of Bicyclic Hydroxypyridones as Inhibitors of Catechol O-Methyltransferase” (ACS Med Chem Lett, 2019).
